Assay results published in ChEMBL document CHEMBL1141177, “The novel L- and D-amino acid derivatives of hydroxyurea and hydantoins: synthesis, X-ray crystal structure study, and cytostatic and antiviral activity evaluations” (J Med Chem, 2005).
Values after ≈ are worked out from the molar mass of the structure shown.

Key:
[1] = Effective concentration required to reduce plaque formation by AD-169 strain of CMV virus in Human embryonic lung cells; type: functional, cell-based
Procedure, shortened: (§1)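 Plaque reduction assay in human embryonic lung (HEL) cell cultures, virus input 100 plaque forming units. Viruses: CMV strains AD-169 and Davis, VZV TK+ strain OKA and TK− strain 07/1. EC50 is the concentration that reduces virus plaque formation by 50%.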

HEL [2] = assay: Cytotoxic concentration to reduce the 50% cell growth of human embryonic lung cells; type: functional
HEL [3] = assay: Minimum cytotoxic concentration of compound that causes alteration of cell morphology in human embryonic lung cells; type: functional
Procedure, shortened: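 Human embryonic lung (HEL) cells were examined microscopically. MCC is the minimum concentration that causes a detectable alteration of cell morphology.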

[4] = Effective concentration required to reduce plaque formation by Davis strain of CMV virus in Human embryonic lung cells; type: functional, cell-based; procedure, shortened: as §1
Cytomegalovirus [5] = assay: Effective concentration to reduce plaque formation of Cytomegalovirus AD-169 strain in human embryonic lung cell cultures; type: functional, organism-based; details: Human betaherpesvirus 5, lung; procedure, shortened: as §1
Cytomegalovirus [6] = assay: Effective concentration of the compound to reduce plaque-formation of Cytomegalovirus davis strain in human embryonic lungcell cultures; type: functional, organism-based; details: Human betaherpesvirus 5; procedure, shortened: as §1
MIA PaCa-2 = assay: Inhibition of pancreatic carcinoma cell line (MiaPaCa-2) growth; type: functional, cell-based; details: Homo sapiens
Procedure, shortened: (§2)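 Monolayers in DMEM with 10% FBS, 2 mM L-glutamine, penicillin/streptomycin, 37 °C, 5% CO2. Cells seeded on day 0, then compounds added in 5- and 10-fold dilutions (10^-8–10^-4 M) for 72 h. MTT read-out at 570 nm. Percent growth calculated relative to time-zero and untreated OD. Quadruplicates in three experiments; IC50 by linear interpolation, highest concentration reported as ">" when not reached.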

MCF7 = assay: Inhibition of breast carcinoma cell line (MCF-7) growth; type: functional, cell-based; details: Homo sapiens; procedure, shortened: as §2
Human alphaherpesvirus 3 [7] = assay: Reduction of plaque formation by VZV07/1 strain of thymidine kinase(TK-) deficient VZ virus in human embryonic lung cells; type: functional, organism-based; details: Human alphaherpesvirus 3, lung
L1210 = assay: Inhibition of murine leukemia cells (L1210) growth; type: functional, cell-based; details: Mus musculus
WI-38 = assay: Inhibition of normal human fibroblast cell line (WI 38) growth; type: functional, cell-based; procedure, shortened: as §2
SW-620 = assay: Inhibition of colon carcinoma cell line (SW 620) growth; type: functional, cell-based; details: Homo sapiens; procedure, shortened: as §2
Human alphaherpesvirus 3 [8] = assay: Effective concentration of compound required to reduce plaque formation by OKA strain of thymidine kinase positive VZ virus TK+ in human embryonic lung cells; type: functional, organism-based; details: Human alphaherpesvirus 3, lung
MOLT-4 = assay: Inhibition of human T-lymphocyte cell line (Molt4/C8) growth; type: functional, cell-based
HeLa = assay: Inhibition of cervical carcinoma cell line (HeLa) growth; type: functional, cell-based; details: Homo sapiens; procedure, shortened: as §2
HEp-2 = assay: Inhibition of laryngeal carcinoma cell line (Hep-2) growth; type: functional, cell-based; details: Homo sapiens; procedure, shortened: as §2
[9] = Homo sapiens, HEL, read-out: CC50

Row | SMILES | EC50 [1] | CC50 (HEL [2]) | CC50 (HEL [2]; [9]) | MCC (HEL [3]) | EC50 [4] | EC50 (Cytomegalovirus [5]) | EC50 (Cytomegalovirus [6]) | IC50 (MIA PaCa-2) | IC50 (MCF7) | EC50 (Human alphaherpesvirus 3 [7]) | IC50 (L1210) | IC50 (WI-38) | IC50 (SW-620) | EC50 (Human alphaherpesvirus 3 [8]) | IC50 (MOLT-4) | IC50 (HeLa) | IC50 (HEp-2)
1 | Nc1ccn(C[C@@H](CO)OCP(=O)(O)O)c(=O)n1.O.O [CIDOFOVIR] | 0.13 µg/mL | 21.3 µg/mL | 21.3 µg/mL | > 400 µg/mL | 0.13 µg/mL | 0.13 µg/mL | 0.13 µg/mL |  |  |  |  |  |  |  |  |  | 
2 | Nc1nc2c(ncn2COC(CO)CO)c(=O)[nH]1 [GANCICLOVIR] | 0.24 µg/mL (≈ 0.94 µM) |  |  | > 400 µg/mL | 0.34 µg/mL (≈ 1.33 µM) | 0.24 µg/mL (≈ 0.94 µM) | 0.34 µg/mL (≈ 1.33 µM) |  |  |  |  |  |  |  |  |  | 
3 | CC(C)C1NC(=O)N(C2CCCCC2)C1=O (configuration not stated) | 45 µg/mL (≈ 201 µM) |  | > 50 µg/mL | ≥ 100 µg/mL | 41 µg/mL (≈ 183 µM) |  |  | > 100 µM | > 100 µM | 29 µg/mL (≈ 129 µM) | > 200 µM | > 100 µM | > 100 µM | 45 µg/mL (≈ 201 µM) | > 200 µM | > 100 µM | 100 µM
4 | O=C(NC(c1ccccc1)c1ccccc1)C(NC(=O)n1nnc2ccccc21)c1ccccc1 (configuration not stated) | > 16 µg/mL |  | 38.3 µg/mL (≈ 83 µM) | 80 µg/mL | > 16 µg/mL |  |  | 42.5 µM | 34.2 µM | > 3.2 µg/mL | 114 µM | 100 µM | 51.7 µM | > 3.2 µg/mL | 89 µM | 33.3 µM | 59.1 µM
5 | CC(C)C(NC(=O)n1nnc2ccccc21)C(=O)NC1CCCCC1 (configuration not stated) | > 80 µg/mL |  | 90 µg/mL (≈ 262 µM) | ≥ 80 µg/mL | > 16 µg/mL |  |  | > 100 µM | 79.3 µM | > 3.2 µg/mL | 108 µM | ≥ 100 µM | > 100 µM | > 3.2 µg/mL | 97 µM | 96.4 µM | 60 µM
6 | O=C(NC1CCCCC1)C(NC(=O)n1nnc2ccccc21)c1ccccc1 (configuration not stated) | > 3.2 µg/mL |  | 15 µg/mL (≈ 39.7 µM) | ≥ 16 µg/mL | > 16 µg/mL |  |  | ≥ 100 µM | 57.6 µM | > 3.2 µg/mL | 95 µM | > 100 µM | > 100 µM | > 0.64 µg/mL | 92 µM | 67 µM | 69.7 µM
7 | O=C(C(NC(=O)n1nnc2ccccc21)c1ccccc1)N1CCCCC1 (configuration not stated) | > 80 µg/mL |  | 188 µg/mL (≈ 517 µM) | 200 µg/mL | > 80 µg/mL |  |  | ≥ 100 µM | 67.4 µM | > 80 µg/mL | 82 µM | ≥ 100 µM | > 100 µM | > 80 µg/mL | 82 µM | > 100 µM | > 100 µM
8 | O=C(NC1CCCC1)C(Cc1ccccc1)NC(=O)n1nnc2ccccc21 (configuration not stated) | > 3.2 µg/mL |  | 15.5 µg/mL (≈ 41.1 µM) | 16 µg/mL | > 3.2 µg/mL |  |  | > 100 µM | 92 µM | > 3.2 µg/mL | 68 µM | > 100 µM | > 100 µM | > 3.2 µg/mL | 61 µM | 53.8 µM | 95 µM
9 | O=C1NC(c2ccccc2)C(=O)N1Cc1ccccc1 (configuration not stated) | 7.6 µg/mL (≈ 28.5 µM) |  | 12.5 µg/mL (≈ 46.9 µM) | 100 µg/mL | 4 µg/mL (≈ 15 µM) |  |  | 68.9 µM | 3.3 µM | 11 µg/mL (≈ 41.3 µM) | > 200 µM | 78.9 µM | 96.8 µM | 15 µg/mL (≈ 56.3 µM) | > 200 µM | > 100 µM | 82.9 µM
10 | CC(C)C1NC(=O)N(C2CCCC2)C1=O (configuration not stated) | > 100 µg/mL |  | > 50 µg/mL | > 100 µg/mL | > 100 µg/mL |  |  | > 100 µM | > 100 µM | > 90 µg/mL | > 200 µM | > 100 µM | > 100 µM | > 84 µg/mL | > 200 µM | > 100 µM | 98 µM
11 | O=C1NC(c2ccccc2)C(=O)N1C1CCCC1 (configuration not stated) | > 20 µg/mL |  | 27.4 µg/mL (≈ 112 µM) | ≥ 20 µg/mL | > 4 µg/mL |  |  | > 100 µM | 22 µM | 9 µg/mL (≈ 36.8 µM) | > 200 µM | > 100 µM | > 100 µM | > 4 µg/mL | > 200 µM | > 100 µM | > 100 µM
12 | O=C(C(Cc1ccccc1)NC(=O)n1nnc2ccccc21)N1CCCC1 (configuration not stated) | > 200 µg/mL |  | 148 µg/mL (≈ 406 µM) | > 200 µg/mL | > 200 µg/mL |  |  | > 100 µM | ≥ 100 µM | 106 µg/mL (≈ 292 µM) | 133 µM | > 100 µM | > 100 µM | 117 µg/mL (≈ 322 µM) | 123 µM | > 100 µM | ≥ 100 µM
